Experiments:
[1] = tested on: Echinochloa crus-galli; experiment: Post-emergence herbicidal activity against Echinochloa crus-galli (barnyard grass) assessed as inhibition at 150 g/hectare treated at one-leaf stage by green house assay; assay type: functional
Procedure, shortened: (§1)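 Monocot weeds were sprayed postemergence in the greenhouse at the one-leaf stage with diluted formulation solutions. Primary dose was 150 g ai/ha, with follow-up doses of 75 and 37.5 g ai/ha for selected compounds. Activity is scored as percent herbicidal damage compared with an untreated control.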

[2] = tested on: Setaria viridis; experiment: Post-emergence herbicidal activity against Setaria viridis (green foxtail) assessed as inhibition at 150 g/hectare treated at one-leaf stage by green house assay; assay type: functional; procedure, shortened: as §1
[3] = tested on: Amaranthus retroflexus; experiment: Post-emergence herbicidal activity against Amaranthus retroflexus assessed as inhibition at 150 g/hectare treated at two-leaf stage by green house assay; assay type: functional
Procedure, shortened: (§2)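 Greenhouse postemergence spray of diluted formulation solutions onto broadleaf weeds at the two-leaf stage. Primary screen at 150 g ai/ha, with selected compounds retested at 75 and 37.5 g ai/ha. Abutilon was tested at 150 g ai/ha only. Read-out is percent herbicidal damage relative to an untreated control.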

[4] = tested on: Eclipta prostrata; experiment: Post-emergence herbicidal activity against Eclipta prostrata assessed as inhibition at 150 g/hectare treated at two-leaf stage by green house assay; assay type: functional; procedure, shortened: as §2
[5] = tested on: Abutilon theophrasti; experiment: Post-emergence herbicidal activity against Abutilon theophrasti (velvetleaf) assessed as inhibition at 150 g/hectare treated at two-leaf stage by green house assay; assay type: functional; procedure, shortened: as §2
[6] = tested on: Brassica juncea; experiment: Post-emergence herbicidal activity against Brassica juncea assessed as inhibition at 150 g/hectare treated at two-leaf stage by green house assay; assay type: functional; procedure, shortened: as §2
[7] = tested on: Digitaria sanguinalis; experiment: Post-emergence herbicidal activity against Digitaria sanguinalis (hairy crabgrass) assessed as inhibition at 150 g/hectare treated at one-leaf stage by green house assay; assay type: functional; procedure, shortened: as §1
[8] = tested on: Echinochloa crus-galli; experiment: Post-emergence herbicidal activity against Echinochloa crus-galli (barnyard grass) assessed as inhibition at 75 g/hectare treated at one-leaf stage by green house assay; assay type: functional; procedure, shortened: as §1
[9] = tested on: Zea mays; experiment: Toxicity in Zea mays (maize) plant assessed as inhibition at 150 g/hectare; assay type: organism-based; settings: in vivo
Procedure, shortened: (§3)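 For crop selectivity, conventional crop varieties were planted in 12 cm diameter plots and given a postemergence treatment at 150 g ai/ha. Injury was scored as percent inhibition, with 0–10% classed as safe to the crop.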

[10] = tested on: Digitaria sanguinalis; experiment: Post-emergence herbicidal activity against Digitaria sanguinalis (hairy crabgrass) assessed as inhibition at 37.5 g/hectare treated at one-leaf stage by green house assay; assay type: functional; procedure, shortened: as §1
[11] = tested on: Setaria viridis; experiment: Post-emergence herbicidal activity against Setaria viridis (green foxtail) assessed as inhibition at 37.5 g/hectare treated at one-leaf stage by green house assay; assay type: functional; procedure, shortened: as §1
[12] = tested on: Amaranthus retroflexus; experiment: Post-emergence herbicidal activity against Amaranthus retroflexus assessed as inhibition at 75 g/hectare treated at two-leaf stage by green house assay; assay type: functional; procedure, shortened: as §2
[13] = tested on: Echinochloa crus-galli; experiment: Post-emergence herbicidal activity against Echinochloa crus-galli (barnyard grass) assessed as inhibition at 37.5 g/hectare treated at one-leaf stage by green house assay; assay type: functional; procedure, shortened: as §1
[14] = tested on: Oryza sativa; experiment: Toxicity in Oryza sativa (rice) plant assessed as inhibition at 150 g/hectare; assay type: organism-based; settings: in vivo; procedure, shortened: as §3
[15] = tested on: Brassica juncea; experiment: Post-emergence herbicidal activity against Brassica juncea assessed as inhibition at 75 g/hectare treated at two-leaf stage by green house assay; assay type: functional; procedure, shortened: as §2
[16] = tested on: Triticum aestivum; experiment: Toxicity in Triticum aestivum (wheat) plant assessed as inhibition at 150 g/hectare; assay type: organism-based; settings: in vivo; procedure, shortened: as §3
[17] = tested on: Gossypium hirsutum; experiment: Toxicity in Gossypium hirsutum (cotton) plant assessed as inhibition at 150 g/hectare; assay type: organism-based; settings: in vivo; procedure, shortened: as §3
[18] = tested on: Eclipta prostrata; experiment: Post-emergence herbicidal activity against Eclipta prostrata assessed as inhibition at 37.5 g/hectare treated at two-leaf stage by green house assay; assay type: functional; procedure, shortened: as §2
[19] = tested on: Glycine max; experiment: Toxicity in Glycine max (soybean) plant assessed as inhibition at 150 g/hectare; assay type: organism-based; settings: in vivo; procedure, shortened: as §3
[20] = tested on: Setaria viridis; experiment: Post-emergence herbicidal activity against Setaria viridis (green foxtail) assessed as inhibition at 75 g/hectare treated at one-leaf stage by green house assay; assay type: functional; procedure, shortened: as §1
[21] = tested on: Digitaria sanguinalis; experiment: Post-emergence herbicidal activity against Digitaria sanguinalis (hairy crabgrass) assessed as inhibition at 75 g/hectare treated at one-leaf stage by green house assay; assay type: functional; procedure, shortened: as §1
[22] = tested on: Amaranthus retroflexus; experiment: Post-emergence herbicidal activity against Amaranthus retroflexus assessed as inhibition at 37.5 g/hectare treated at two-leaf stage by green house assay; assay type: functional; procedure, shortened: as §2
[23] = tested on: Brassica juncea; experiment: Post-emergence herbicidal activity against Brassica juncea assessed as inhibition at 37.5 g/hectare treated at two-leaf stage by green house assay; assay type: functional; procedure, shortened: as §2
[24] = tested on: Brassica napus; experiment: Toxicity in Brassica napus (oilseed rape) assessed as inhibition at 150 g/hectare; assay type: functional; procedure, shortened: as §3
[25] = tested on: Eclipta prostrata; experiment: Post-emergence herbicidal activity against Eclipta prostrata assessed as inhibition at 75 g/hectare treated at two-leaf stage by green house assay; assay type: functional; procedure, shortened: as §2

| SMILES | inhibition at 150 g/ha [1] | inhibition at 150 g/ha [2] | inhibition at 150 g/ha [3] | inhibition at 150 g/ha [4] | inhibition at 150 g/ha [5] | inhibition at 150 g/ha [6] | inhibition at 150 g/ha [7] | other results |
| --- | --- | --- | --- | --- | --- | --- | --- | --- |
| COP(=O)(OC)C(C)OC(=O)COc1ccc(Cl)cc1C (stereo not drawn) | 0% | 0% | 10% | 30% | 82% | 20% | 0% | – |
| CC1(C)COP(=O)(C(OC(=O)COc2ccc(Cl)cc2)c2ccco2)OC1 (stereo not drawn) | 0% | 0% | 55% | 50% | 70% | 70% | 0% | – |
| Cc1cc(OCC(=O)OC(c2ccco2)P2(=O)OCC(C)(C)CO2)ccc1Cl (stereo not drawn) | 0% | 0% | 60% | 55% | 70% | 65% | 0% | – |
| Cc1cc(Cl)ccc1OCC(=O)OC(c1ccco1)P1(=O)OCC(C)(C)CO1 (stereo not drawn) | 60% | 0% | 100% | 70% | 100% | 90% | 0% | – |
| CC1(C)COP(=O)(C(OC(=O)COc2ccccc2Cl)c2ccccc2)OC1 (stereo not drawn) | 0% | 0% | 75% | 65% | 70% | 75% | 0% | – |
| CC1(C)COP(=O)(C(OC(=O)COc2ccc(Cl)cc2)c2ccccc2)OC1 (stereo not drawn) | 0% | 0% | 60% | 50% | 65% | 70% | 0% | – |
| Cc1cc(OCC(=O)OC(c2ccccc2)P2(=O)OCC(C)(C)CO2)ccc1Cl (stereo not drawn) | 0% | 0% | 65% | 60% | 65% | 65% | 0% | – |
| Cc1cc(Cl)ccc1OCC(=O)OC(c1ccccc1)P1(=O)OCC(C)(C)CO1 (stereo not drawn) | 40% | 0% | 100% | 75% | 100% | 90% | 0% | – |
| Cc1cc(OCC(=O)OC(C)P2(=O)OCC(C)(C)CO2)ccc1Cl (stereo not drawn) | 0% | 0% | 60% | 60% | 70% | 70% | 0% | – |
| CC(OC(=O)COc1ccccc1Cl)P1(=O)OCC(C)(C)CO1 (stereo not drawn) | 20% | 0% | 90% | 75% | 70% | 90% | 0% | – |
| CC(OC(=O)COc1ccc(Cl)cc1)P1(=O)OCC(C)(C)CO1 (stereo not drawn) | 10% | 0% | 70% | 60% | 70% | 75% | 0% | – |
| CC1(C)COP(=O)(C(OC(=O)COc2ccc(Cl)cc2Cl)c2ccc(Cl)cc2Cl)OC1 (stereo not drawn) | 0% | 0% | 80% | 70% | 95% | 100% | 0% | inhibition at 75 g/ha [8]: 0%; inhibition (INH) [9]: 10%; inhibition at 37.5 g/ha [10]: 0%; inhibition at 37.5 g/ha [11]: 0%; inhibition at 75 g/ha [12]: 20%; inhibition at 37.5 g/ha [13]: 0%; inhibition (INH) [14]: 10%; inhibition at 75 g/ha [15]: 55%; inhibition (INH) [16]: 0%; inhibition (INH) [17]: 20%; inhibition at 37.5 g/ha [18]: 30%; inhibition (INH) [19]: 30%; inhibition at 75 g/ha [20]: 0%; inhibition at 75 g/ha [21]: 0%; inhibition at 37.5 g/ha [22]: 20%; inhibition at 37.5 g/ha [23]: 50%; inhibition at 150 g/ha [24]: 40%; inhibition at 75 g/ha [25]: 34% |
| CC1(C)COP(=O)(C(OC(=O)COc2ccc(Cl)cc2Cl)c2ccc(Cl)cc2)OC1 (stereo not drawn) | 0% | 0% | 80% | 70% | 90% | 98% | 0% | inhibition at 75 g/ha [8]: 0%; inhibition (INH) [9]: 0%; inhibition at 37.5 g/ha [10]: 0%; inhibition at 37.5 g/ha [11]: 0%; inhibition at 75 g/ha [12]: 50%; inhibition at 37.5 g/ha [13]: 0%; inhibition (INH) [14]: 10%; inhibition at 75 g/ha [15]: 90%; inhibition (INH) [16]: 0%; inhibition (INH) [17]: 20%; inhibition at 37.5 g/ha [18]: 0%; inhibition (INH) [19]: 20%; inhibition at 75 g/ha [20]: 0%; inhibition at 75 g/ha [21]: 0%; inhibition at 37.5 g/ha [22]: 30%; inhibition at 37.5 g/ha [23]: 80%; inhibition at 150 g/ha [24]: 40%; inhibition at 75 g/ha [25]: 0% |
| CC(C)C(OC(=O)COc1ccc(Cl)cc1Cl)P1(=O)OCC(C)(C)CO1 (stereo not drawn) | 0% | 0% | 85% | 75% | 95% | 100% | 0% | inhibition at 75 g/ha [8]: 0%; inhibition (INH) [9]: 0%; inhibition at 37.5 g/ha [10]: 0%; inhibition at 37.5 g/ha [11]: 0%; inhibition at 75 g/ha [12]: 80%; inhibition at 37.5 g/ha [13]: 0%; inhibition (INH) [14]: 20%; inhibition at 75 g/ha [15]: 100%; inhibition (INH) [16]: 10%; inhibition (INH) [17]: 20%; inhibition at 37.5 g/ha [18]: 30%; inhibition (INH) [19]: 30%; inhibition at 75 g/ha [20]: 0%; inhibition at 75 g/ha [21]: 0%; inhibition at 37.5 g/ha [22]: 30%; inhibition at 37.5 g/ha [23]: 90%; inhibition at 150 g/ha [24]: 50%; inhibition at 75 g/ha [25]: 35% |
| CCCCC(OC(=O)COc1ccc(Cl)cc1Cl)P1(=O)OCC(C)(C)CO1 (stereo not drawn) | 0% | 0% | 85% | 75% | 90% | 100% | 0% | inhibition at 75 g/ha [8]: 0%; inhibition (INH) [9]: 0%; inhibition at 37.5 g/ha [10]: 0%; inhibition at 37.5 g/ha [11]: 0%; inhibition at 75 g/ha [12]: 70%; inhibition at 37.5 g/ha [13]: 0%; inhibition (INH) [14]: 30%; inhibition at 75 g/ha [15]: 100%; inhibition (INH) [16]: 10%; inhibition (INH) [17]: 20%; inhibition at 37.5 g/ha [18]: 30%; inhibition (INH) [19]: 30%; inhibition at 75 g/ha [20]: 0%; inhibition at 75 g/ha [21]: 0%; inhibition at 37.5 g/ha [22]: 50%; inhibition at 37.5 g/ha [23]: 90%; inhibition at 150 g/ha [24]: 40%; inhibition at 75 g/ha [25]: 40% |
| CC1(C)COP(=O)(C(OC(=O)COc2ccccc2Cl)c2ccco2)OC1 (stereo not drawn) | 0% | 0% | 85% | 70% | 70% | 90% | 0% | – |
| COP(=O)(OC)C(C)OC(=O)COc1ccc(Cl)cc1Cl (stereo not drawn) [CLACYFOS] | 0% | 0% | 96% | 90% | 100% | 85% | 0% | inhibition at 75 g/ha [8]: 0%; inhibition at 37.5 g/ha [10]: 0%; inhibition at 37.5 g/ha [11]: 0%; inhibition at 75 g/ha [12]: 95%; inhibition at 37.5 g/ha [13]: 0%; inhibition at 75 g/ha [15]: 95%; inhibition at 37.5 g/ha [18]: 60%; inhibition at 75 g/ha [20]: 0%; inhibition at 75 g/ha [21]: 0%; inhibition at 37.5 g/ha [22]: 70%; inhibition at 37.5 g/ha [23]: 90%; inhibition at 75 g/ha [25]: 80% |

Source: ChEMBL document CHEMBL3044653, “Synthesis and herbicidal activity of 2-(substituted phenoxyacetoxy)alkyl-5,5-dimethyl-1,3,2-dioxaphosphinan-2-one” (J Agric Food Chem, 2012)
